In ChEMBL document CHEMBL3997769, “Discovery and preclinical evaluation of 7-benzyl-N-(substituted)-pyrrolo[3,2-d]pyrimidin-4-amines as single agents with microtubule targeting effects along with triple-acting angiokinase inhibition as antitumor agents” (Bioorg Med Chem, 2017):
Calls of active or inactive are those of the source. No cut-off for these calls is given here.

How the values were obtained:
HeLa = experiment: Growth inhibition of human HeLa cells measured after 96 hrs by sulforhodamine B assay; type: functional, cell-based
Method in brief: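 Exposed 96 h to varying compound concentrations in 0.5% DMSO. Cell protein measured by sulforhodamine B; IC50 = concentration halving the increase in cell protein versus untreated cultures.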

4T1 [1] = experiment: Antitumor activity against luciferase/GFP-tagged mouse 4T1 cells implanted in Balb/CJ mouse assessed as reduction in primary tumor growth at 1 mg/kg, ip administered once in a week; type: functional, organism-based
Mus musculus = experiment: Toxicity in Balb/cJ mouse implanted with luciferase/GFP-tagged mouse 4T1 cells assessed as body weight gain at 1 mg/kg, ip administered once weekly measured at day 40 post dose; type: organism-based; details: in vivo
4T1 [2] = experiment: Antitumor activity against luciferase/GFP-tagged mouse 4T1 cells implanted in Balb/cJ mouse assessed as reduction in lung metastasis at 1 mg/kg, ip administered once weekly by fluorescence microscopic method; type: functional, organism-based
Method in brief: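 Orthotopic 4T1-Luc2-GFP allograft in the mammary fat pad of female BALB/cJ mice; IP treatment in 5% Pharmasolve/5% Solutol HS in saline began one week after implantation. At study end, lungs were excised from mice euthanized under isoflurane and imaged with a GFP-filter fluorescence dissecting microscope; GFP-positive metastases per lung counted. n = 9-10.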

[3] = Toxicity in Balb/cJ mouse assessed as body weight loss administered once weekly measured every 2 days during compound dosing; details: in vivo
Method in brief: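 Female BALB/cJ mice, 8 weeks old, carrying orthotopic 4T1-Luc2-GFP allografts (7,500 cells in mammary fat pad #4). IP dosing at 1 mg/kg once weekly began one week after implantation, in 5% Pharmasolve/5% Solutol HS in normal saline. Body weight was reported as percent change at day 40 from starting weight, vs untreated controls, n = 9–10, by one-way ANOVA.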

Row | Compound | IC50 (HeLa) | Activity (4T1 [1]) | Activity (Mus musculus) | Activity (4T1 [2]) | MTD at 48 h [3]
1 | COc1ccc2c(c1)CCCN2c1nc(C)nc2c(Cc3ccccc3)cn(C)c12 | 60 nM |  |  |  | 
2 | COc1cccc2c1C(=O)c1c(O)c3c(c(O)c1C2=O)C[C@@](O)(C(=O)CO)C[C@@H]3O[C@H]1C[C@H](N)[C@H](O)[C@H](C)O1 [DOXORUBICIN] |  | inactive | Toxic | Active | 1 mg/kg
